Measured values collected from several papers.
Target: Tyrosine-protein kinase Yes (YES1, Homo sapiens, UniProt P07947)

CN([C@@H]1CCc2c(CC(=O)O)c3cc(S(C)(=O)=O)ccc3n2C1)S(=O)(=O)c1ccc(F)cc1
remaining binding (cell-free assay; competition with immobilised ligand; 1 µM): 88%

O=C(c1ccc(Nc2ncc(Cl)c(-c3ccc(Cl)s3)n2)cc1)N1CCC(N2CCCC2)CC1
remaining binding (binding; competition with immobilised ligand; 1 µM): 55%

CN(C)c1ncnc(-c2ccc3nc(Nc4cc(CN5CCN(C(=O)CC(F)(F)F)CC5)ccn4)[nH]c3c2)c1Cl
remaining binding (cell-free assay; competition with immobilised ligand; 1 µM): 76%

CN(C)c1nccc(-c2cnn3ncccc23)n1
remaining binding (binding; 1 µM): 78%

c1cncc(-c2cccc(Nc3nccc(NC4CCCCC4)n3)c2)c1
remaining binding (binding; competition with immobilised ligand; 10 µM): 28%

CNC(=O)[C@@H]1CC[C@@H](n2c(-c3ccc4cnccc4c3)nc3ccc(C(=O)NCc4cccc(C(N)=O)c4)cc32)C1
remaining binding (binding; competition with immobilised ligand; 1 µM): 100%

CC(=O)Nc1c(C(C)=O)c(=O)n(C)c2nc(-c3ccc(Cl)cc3Cl)c(-c3ccc(Cl)cc3)cc12
remaining binding (cell-free assay; competition with immobilised ligand; 1 µM): 100%

O=C(NCCCN1CCOCC1)c1ccc(Nc2nccc(-c3cc4ccccc4s3)n2)cc1
remaining binding (binding; competition with immobilised ligand; 1 µM): 91%

O=C(NCC1CCOCC1)c1n[nH]cc1NC(=O)c1c(F)cccc1F
remaining binding (binding; competition with immobilised ligand; 1 µM): 99%

Cc1nc(C2CCN(C(=O)c3ccc(OC(F)(F)F)cc3N)CC2)c2ncc(N3CCN(C)CC3)cc2n1
remaining binding (cell-free assay; competition with immobilised ligand; 1 µM): 100%

O=C(c1ccc(Nc2ncc(Cl)c(-c3cc4ccccc4s3)n2)cc1)N1CCC(N2CCCC2)CC1
remaining binding (binding; competition with immobilised ligand; 1 µM): 71%

CN(C)c1nccc(-c2cnc3ncccn23)n1
remaining binding (binding; 1 µM): 88%

COc1cnc(Nc2cccc(S(N)(=O)=O)c2)nc1N1CCN(c2ccccc2)CC1
remaining binding (binding; competition with immobilised ligand; 1 µM): 89%

CSc1cccnc1N1CCN(Cc2nc3ccccc3[nH]2)CC1
remaining binding (cell-free assay; competition with immobilised ligand; 1 µM): 100%

CCN1CCN(Cc2ccc(C(=O)Nc3ccc(C)c(Oc4ccc5c(c4)CC(=O)N5)c3)cc2C(F)(F)F)CC1
remaining binding (binding; competition with immobilised ligand; 1 µM): 98%

CN1CCN(c2ccc(Nc3nccc(-c4ccccc4)n3)cc2C(F)(F)F)CC1
remaining binding (binding; 10 µM): 56%

N[C@@H]1CCN(c2nccc(-c3cnn4ncccc34)n2)C1
remaining binding (binding; 1 µM): 100%

O=C(NCc1ncc(C(F)(F)F)cc1Cl)c1ccc2c(c1)C1(CCS(=O)(=O)CC1)[C@H](C1CC1)N2S(=O)(=O)c1ccc(F)cc1
remaining binding (cell-free assay; competition with immobilised ligand; 1 µM): 90%

Cc1ccc(-n2nc(C(C)(C)C)cc2NC(=O)Nc2ccc(-n3c(N)c(C(N)=O)c4nc5ccccc5nc43)cc2)cc1
remaining binding (cell-free assay; competition with immobilised ligand; 1 µM): 9.6%

CC1CCCN1c1nccc(-c2cnn3ncccc23)n1 (stereo not shown)
remaining binding (binding; 1 µM): 89%

FC(F)(F)Oc1cccc(-c2cnc3ccc(-c4ccncc4)nn23)c1
remaining binding (binding; competition with immobilised ligand; 5 µM): 81%

O=C(N[C@H]1CCCCC/C=C\C2C[C@@]2(C(=O)O)NC(=O)[C@@H]2C[C@@H](Oc3ccncc3)CN2C1=O)OC1CCCC1 (stereo partly shown)
remaining binding (binding; competition with immobilised ligand; 1 µM): 100%

CN(CCCC(F)(F)F)c1nccc(-c2cnn3ncccc23)n1
remaining binding (binding; 1 µM): 94%

C[C@H](NC(=O)c1cnc2n1[C@](C)(Cc1ccc(C#N)cc1)C(=O)N2c1cc(Cl)c(F)c(Cl)c1)C(=O)NC1(c2ccccn2)CC1
remaining binding (cell-free assay; competition with immobilised ligand; 1 µM): 100%

C[C@@H]1CCN(c2nccc(-c3cnn4ncccc34)n2)C1
remaining binding (binding; 1 µM): 100%
